From ChEMBL document CHEMBL5108057, “Development of MAO-A and 5-HT2AR Dual Inhibitors with Improved Antidepressant Activity” (J Med Chem, 2022)
pIC50: −log10 of the molar value. Activity calls are given as the source filed them. The calls are words filed in the database; no cut-off is given here.

Assays:
[1] = MRT infinity in Sprague-Dawley rat at 10 mg/kg, IG measured upto 1440 mins by LC-MS/MS analysis; assay type: ADME, organism-based; conditions: in vivo, po
[2] = AUC(0 to infinity) in Sprague-Dawley rat at 10 mg/kg, IG measured upto 1440 mins by LC-MS/MS analysis; assay type: ADME, organism-based; design: time < 1440 min, dose 10 mg/kg, route ig; conditions: in vivo, po
[3] = Cmax in Sprague-Dawley rat at 2 mg/kg, iv measured upto 1440 mins by LC-MS/MS analysis; assay type: ADME, organism-based; design: time < 1440 min, dose 2 mg/kg, route iv; conditions: in vivo
[4] = Bioavailability in Sprague-Dawley rat at 2 mg/kg, iv measured upto 1440 mins by LC-MS/MS analysis; assay type: ADME, organism-based; conditions: in vivo
Mus musculus [5] = experiment: Antidepressant activity in reserpine-induced ICR mouse model assessed as reduction in weight loss at 10 to 20 mg/kg pretreated with reserpine for 3 days followed by compound addition on 4 to 10 days; assay type: functional, organism-based; conditions: dose 10-20 mg/kg, time 6.0 day
Outline: (§1)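 Body weight was recorded daily. OFT: 5 min session scoring distance, speed, rearing and dejection. FST and TST: 6 min, with immobility scored over the last 4 min. Mean ± SD, n = 6; one-way ANOVA and t-test.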

PC-12 [6] = experiment: Neurocytoprotective activity against CORT-induced damage in rat PC-12 cells at 0.5 uM measured after 24 hrs by MTT assay; assay type: functional, cell-based
Outline: (§2)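 PC12 cells seeded at 5 × 10^4 cells/mL for 24 h. Medium was then replaced with compound (0.5–4.0 μM) plus 500 μM CORT (DMSO <1%) for 24 h. Viability was measured by MTT relative to the CORT model group.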

[7] = Cytotoxicity against rat PC-12 cells assessed as reduction in cell growth measured after 48 hrs by MTT assay; assay type: toxicity, cell-based
Outline: (§3)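 MTT assay: PC12, SH-SY5Y or L02 cells at 5.0 × 10^3 per well were grown for 24 h, treated with compound dilutions from 10 mM DMSO stocks, and cultured 48 h. MTT was then added for 4 h at 37 °C, formazan dissolved in DMSO, and absorbance read at 570 nm. Viability is relative to blank control; IC50 from three repeats. Media contained 10% FBS.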

[8] = Cytotoxicity against human L02 cells assessed as reduction in cell growth measured after 48 hrs by MTT assay; assay type: toxicity, cell-based; outline: as §3
[9] = Tmax in Sprague-Dawley rat at 10 mg/kg, IG measured upto 1440 mins by LC-MS/MS analysis; assay type: ADME, organism-based; conditions: in vivo, po
[10] = biological target: T1, Amine oxidase [flavin-containing] A (Homo sapiens, UniProt P21397); experiment: Inhibition of MAO-A (unknown origin) using p-tyramine as substrate preincubated for 15 mins followed by substrate addition and measured after 15 mins by Amplex red fluorescence based microplate reader assay
T1 sequence (P21397 whole entry): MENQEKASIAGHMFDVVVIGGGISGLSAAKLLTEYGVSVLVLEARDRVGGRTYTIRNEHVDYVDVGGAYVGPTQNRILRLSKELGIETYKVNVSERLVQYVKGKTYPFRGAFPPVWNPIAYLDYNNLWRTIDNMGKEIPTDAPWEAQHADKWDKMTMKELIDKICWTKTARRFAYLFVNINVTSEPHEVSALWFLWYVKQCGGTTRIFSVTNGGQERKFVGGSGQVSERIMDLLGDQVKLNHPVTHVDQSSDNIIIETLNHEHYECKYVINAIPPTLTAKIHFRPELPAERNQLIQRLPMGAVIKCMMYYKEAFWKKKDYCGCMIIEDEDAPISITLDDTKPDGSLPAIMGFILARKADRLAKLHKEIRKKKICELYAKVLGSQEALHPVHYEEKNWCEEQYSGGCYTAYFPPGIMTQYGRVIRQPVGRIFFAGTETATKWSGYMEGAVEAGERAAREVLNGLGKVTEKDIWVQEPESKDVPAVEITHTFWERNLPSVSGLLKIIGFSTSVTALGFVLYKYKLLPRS

Mus musculus [11] = experiment: Antidepressant activity in chronic unpredictable mild stress ICR mouse model assessed as increase in gluco-phagy at 10 to 20 mg/kg measured after 2 weeks by sugar preference test; assay type: functional, organism-based; conditions: dose 10-20 mg/kg
Outline: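 ICR mice received CUMS for 4 weeks: 11 stressors given randomly twice daily, 42 days in total. OFT: 5 min session scoring distance, speed, rearing and dejection. FST/TST: 6 min, with immobility scored over the last 4 min. Sucrose preference test was also run. Mean ± SD, n = 6.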

[12] = Clearance in Sprague-Dawley rat at 2 mg/kg, iv measured upto 1440 mins by LC-MS/MS analysis; assay type: ADME, organism-based; conditions: in vivo
Danio rerio [13] = organism: Danio rerio; experiment: Antidepressant activity in reserpine-induced zebrafish AB depression model assessed as increase in distance traveled at 0.1 to 1 uM pretreated for 40 mins with reserpine followed by compound addition and measured for 7 days by open field test; assay type: functional, organism-based; conditions: dose 0.1-1 µM, time 7.0 day
Outline: (§4)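 Zebrafish were exposed to 10 mg/L reserpine for 40 min. Compound (0.1, 0.5, 1 μM) or fluoxetine (1 μM) was given 24 h later for 7 days. Fish kept at 28.5 °C on a 14 h light/10 h dark cycle. Open-field and novel tank tests were video-tracked for distance, velocity, immobility and time in the top. Mean ± SD, n = 6.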

[14] = Toxicity in mouse assessed as toxic effect on spleen at 10 to 20 mg/kg by H and E staining based assay; assay type: organism-based; conditions: in vivo, dose 10-20 mg/kg
Outline: (§5)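 Mice given compound at 10 or 20 mg/kg, with fluoxetine 20 mg/kg as comparator. Paraffin tissue sections of 4 μm were cut. Staining: hematoxylin 5 min, 75% HCl-ethanol differentiation 30 s, eosin 2 min. Organs (liver, kidney, lung, heart, spleen) examined at ×400; hippocampus (CA1, CA3, DG) at ×200.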

Mus musculus [15] = experiment: Antidepressant activity in reserpine-induced ICR mouse model assessed as increase the number of rearing at 10 to 20 mg/kg pretreated with reserpine for 3 days followed by compound addition on day 4 to 10 by open field test; assay type: functional, organism-based; conditions: dose 10-20 mg/kg, time 6.0 day; outline: as §1
[16] = Cytotoxicity against human SH-SY5Y cells assessed as reduction in cell growth measured after 48 hrs by MTT assay; assay type: toxicity, cell-based; outline: as §3
Danio rerio [17] = organism: Danio rerio; experiment: Antidepressant activity in reserpine-induced zebrafish AB depression model assessed as decrease in immobility time at 0.1 to 1 uM pretreated for 40 mins with reserpine followed by compound addition and measured for 7 days by open field test; assay type: functional, organism-based; conditions: dose 0.1-1 µM, time 7.0 day; outline: as §4
[18] = Tmax in Sprague-Dawley rat at 2 mg/kg, iv measured upto 1440 mins by LC-MS/MS analysis; assay type: ADME, organism-based; conditions: in vivo
Hippocampus = experiment: Antidepressant activity in mouse hippocampal tissue assessed as reduction in neuronal cell damage at 10 to 20 mg/kg by H and E staining based assay; assay type: functional, organism-based; conditions: dose 10-20 mg/kg; outline: as §5
PC-12 [19] = experiment: Neurocytoprotective activity against CORT-induced damage in rat PC-12 cells at 0.5 to 4 uM measured after 24 hrs by MTT assay; assay type: functional, cell-based; conditions: dose 0.5-4 µM; outline: as §2
[20] = MRT infinity in Sprague-Dawley rat at 2 mg/kg, iv measured upto 1440 mins by LC-MS/MS analysis; assay type: ADME, organism-based; conditions: in vivo
Mus musculus [21] = experiment: Antidepressant activity in reserpine-induced ICR mouse model assessed as improvement in depression like behavior at 10 mg/kg pretreated with reserpine for 3 days followed by compound addition for 1 week by open field test; assay type: functional, organism-based; conditions: time 1.0 weeks; outline: as §1
[22] = AUC(0 to infinity) in Sprague-Dawley rat at 2 mg/kg, iv measured upto 1440 mins by LC-MS/MS analysis; assay type: ADME, organism-based; design: dose 2 mg/kg, time < 1440 min, route iv; conditions: in vivo

MRT inf [1]: 4.94 h
AUC(0-inf) [2]: 504 ng·h/mL
Cmax [3]: 673 ng/mL
bioavailability [4]: 4.4%
Tmax [9]: 1.33 h
pIC50 [10]: 8.40
clearance [12]: 14.5 mL/min/kg
Tmax [18]: 4.8 min
MRT inf [20]: 4.19 h
AUC(0-inf) [22]: 2320 ng·h/mL
SMILES: O=C1c2ccccc2-c2nccc3cc(OCCCCCN4CCN(c5ccccc5F)CC4)cc1c23
Activity (Mus musculus [5]): Active
Activity (PC-12 [6]): Active
IC50 at 48 h [7]: > 10 µM
IC50 at 48 h [8]: > 100 µM
Activity (Mus musculus [11]): Active
Activity (Danio rerio [13]): Active
Activity [14]: Non-Toxic
Activity (Mus musculus [15]): Active
IC50 at 48 h [16]: > 10 µM
Activity (Danio rerio [17]): Active
Activity (Hippocampus): Active
Activity (PC-12 [19]): Active
Activity (Mus musculus [21]): Active
